# Data reported in ChEMBL document CHEMBL5036319, “Discovery of Novel Benzothiazepinones as Irreversible Covalent Glycogen Synthase Kinase 3β Inhibitors for the Treatment of Acute Promyelocytic Leukemia” (J Med Chem, 2021).
# Active and inactive are the calls of the source. The rule behind the calls is not given here.
# Key:
# [1] = molecular target: T1, Glycogen synthase kinase-3 beta (Homo sapiens, UniProt P49841); test: Inhibition of recombinant human GSK-3beta using GS-2 peptide as substrate incubated for 30 mins in presence of ATP by kinase-glo luminescence assay
# Target sequence in this assay (P49841 whole entry): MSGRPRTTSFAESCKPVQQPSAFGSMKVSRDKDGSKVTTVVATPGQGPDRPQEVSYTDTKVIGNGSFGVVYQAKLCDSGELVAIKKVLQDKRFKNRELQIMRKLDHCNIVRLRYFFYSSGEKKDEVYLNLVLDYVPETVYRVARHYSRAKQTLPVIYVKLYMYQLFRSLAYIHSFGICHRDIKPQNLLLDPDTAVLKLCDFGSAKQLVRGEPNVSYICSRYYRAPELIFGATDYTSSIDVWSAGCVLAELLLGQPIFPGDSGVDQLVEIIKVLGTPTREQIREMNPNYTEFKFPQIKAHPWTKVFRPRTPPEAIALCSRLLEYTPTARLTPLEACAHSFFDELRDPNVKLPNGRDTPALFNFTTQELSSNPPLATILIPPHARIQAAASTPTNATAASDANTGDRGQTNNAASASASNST
# [2] = Cytotoxicity against HUVEC assessed as cell viability at 100 uM incubated for 24 hrs by CCK-8 assay relative to control; type: cell-based; details: human, read-out: Activity
# In short: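 HUVEC and LO2 normal cells were cultured in RPMI-1640 or DMEM with 10% FBS at 37 °C, 5% CO2, and seeded at 3 × 10^4 cells/well. They were exposed for 24 h to graded concentrations. CCK-8 incubation was 3 h at 37 °C, with A450 read and viability expressed versus untreated control. Three independent experiments, mean ± SEM.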
# [3] = Induction in caspase-mediated apoptosis in human NB-4 cells assessed as viable cells at 25 uM incubated for 24 hrs by Annexin V-FITC/propidium iodide staining based flow cytometry analysis (reference value: 96.6%); type: functional; details: read-out: Activity
# [4] = Induction in caspase-mediated apoptosis in human NB-4 cells assessed as late apoptotic cells at 25 uM incubated for 24 hrs by Annexin V-FITC/propidium iodide staining based flow cytometry analysis (reference value: 1.06%); type: functional
# [5] = Induction in caspase-mediated apoptosis in human NB-4 cells assessed as viable cells at 50 uM incubated for 24 hrs by Annexin V-FITC/propidium iodide staining based flow cytometry analysis (reference value: 96.6%); type: functional; details: read-out: Activity
# [6] = Induction in caspase-mediated apoptosis in human NB-4 cells assessed as early apoptotic cells at 50 uM incubated for 24 hrs by Annexin V-FITC/propidium iodide staining based flow cytometry analysis (reference value: 2.02%); type: functional
# [7] = Induction in caspase-mediated apoptosis in human NB-4 cells assessed as viable cells at 12.5 uM incubated for 24 hrs in presence of Z-VAD-FMK by Annexin V-FITC/propidium iodide staining based flow cytometry analysis (reference value: 96.8%); type: functional; details: read-out: Activity
# [8] = Induction in caspase-mediated apoptosis in human NB-4 cells assessed as necrotic cells at 12.5 uM incubated for 24 hrs in presence of Z-VAD-FMK by Annexin V-FITC/propidium iodide staining based flow cytometry analysis (reference value: 0.167%); type: functional
# [9] = Induction in caspase-mediated apoptosis in human NB-4 cells assessed as early apoptotic cells at 50 uM incubated for 24 hrs in presence of Z-VAD-FMK by Annexin V-FITC/propidium iodide staining based flow cytometry analysis (reference value: 1.84%); type: functional
# [10] = Induction in caspase-mediated apoptosis in human NB-4 cells assessed as late apoptotic cells at 50 uM incubated for 24 hrs in presence of Z-VAD-FMK by Annexin V-FITC/propidium iodide staining based flow cytometry analysis (reference value: 1.15%); type: functional
# [11] = Induction in caspase-mediated apoptosis in human NB-4 cells assessed as viable cells at 100 uM incubated for 24 hrs in presence of Z-VAD-FMK by Annexin V-FITC/propidium iodide staining based flow cytometry analysis (reference value: 96.8%); type: functional; details: read-out: Activity
# [12] = Induction in caspase-mediated apoptosis in human NB-4 cells assessed as late apoptotic cells at 100 uM incubated for 24 hrs in presence of Z-VAD-FMK by Annexin V-FITC/propidium iodide staining based flow cytometry analysis (reference value: 1.15%); type: functional
# [13] = Induction in caspase-mediated apoptosis in human NB4-DR1 cells assessed as viable cells at 12.5 uM incubated for 24 hrs by Annexin V-FITC/propidium iodide staining based flow cytometry analysis (reference value: 96.9%); type: functional; details: read-out: Activity
# [14] = Induction in caspase-mediated apoptosis in human NB4-DR1 cells assessed as late apoptotic cells at 12.5 uM incubated for 24 hrs by Annexin V-FITC/propidium iodide staining based flow cytometry analysis (reference value: 1.47%); type: functional
# [15] = Induction in caspase-mediated apoptosis in human NB4-DR1 cells assessed as late apoptotic cells at 25 uM incubated for 24 hrs by Annexin V-FITC/propidium iodide staining based flow cytometry analysis (reference value: 1.47%); type: functional
# [16] = Induction in caspase-mediated apoptosis in human NB4-DR1 cells assessed as necrotic cells at 25 uM incubated for 24 hrs by Annexin V-FITC/propidium iodide staining based flow cytometry analysis (reference value: 0.19%); type: functional
# [17] = Induction in caspase-mediated apoptosis in human NB4-DR1 cells assessed as viable cells at 50 uM incubated for 24 hrs by Annexin V-FITC/propidium iodide staining based flow cytometry analysis (reference value: 96.9%); type: functional; details: read-out: Activity
# [18] = Induction in caspase-mediated apoptosis in human NB4-DR1 cells assessed as late apoptotic cells at 50 uM incubated for 24 hrs by Annexin V-FITC/propidium iodide staining based flow cytometry analysis (reference value: 1.47%); type: functional
# [19] = Induction in caspase-mediated apoptosis in human NB4-DR1 cells assessed as viable cells at 12.5 uM incubated for 24 hrs in presence of Z-VAD-FMK by Annexin V-FITC/propidium iodide staining based flow cytometry analysis (reference value: 96.4%); type: functional; details: read-out: Activity
# [20] = Induction in caspase-mediated apoptosis in human NB4-DR1 cells assessed as viable cells at 25 uM incubated for 24 hrs in presence of Z-VAD-FMK by Annexin V-FITC/propidium iodide staining based flow cytometry analysis (reference value: 96.4%); type: functional; details: read-out: Activity
# [21] = Induction in caspase-mediated apoptosis in human NB4-DR1 cells assessed as late apoptotic cells at 50 uM incubated for 24 hrs in presence of Z-VAD-FMK by Annexin V-FITC/propidium iodide staining based flow cytometry analysis (reference value: 2.54%); type: functional
# [22] = Induction in caspase-mediated apoptosis in human NB4-DR1 cells assessed as early apoptosis cells at 100 uM incubated for 24 hrs in presence of Z-VAD-FMK by Annexin V-FITC/propidium iodide staining based flow cytometry analysis (reference value: 0.875%); type: functional
# [23] = Induction in caspase-mediated apoptosis in human NB4-DR1 cells assessed as late apoptotic cells at 100 uM incubated for 24 hrs in presence of Z-VAD-FMK by Annexin V-FITC/propidium iodide staining based flow cytometry analysis (reference value: 2.54%); type: functional
# [24] = Tmax in ICR mouse at 15 mg/kg, ip administered as single dose measured upto 8 hrs by LC-MS/MS analysis; type: ADME, organism-based; details: in vivo
# In short: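 Male ICR mice (30 g) received a single 15 mg/kg i.p. bolus in corn oil. Orbital blood went into K3EDTA tubes at 0.08–8 h, three animals per time point (composite profile). Plasma was protein-precipitated with acetonitrile and analysed by LC–MS/MS; non-compartmental analysis.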
# [25] = molecular target: T1, Glycogen synthase kinase-3 beta; test: Binding affinity to recombinant human GSK-3beta assessed as covalent bond formation between compound and enzyme by measuring mass changes by […] analysis
# In short: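 Human recombinant GSK-3β (10 μM stock in 50 mM HEPES, 1 mM EDTA, 2 mM EGTA, 15 mM Mg(OAc)2) was incubated with compound in DMSO (1.6 μL of 500 μM into 14.4 μL) at 30 °C with shaking for 30 min. Intact protein was run on C4 LC over a 5–100% acetonitrile/0.1% formic acid gradient into positive-ion Q-TOF MS, and mass shift was read.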
# Target sequence in this assay (P49841 whole entry, looked up): as the sequence (P49841 whole entry) above
smiles,measurement,setting,value
C=CC(=O)N1C(=O)CC(c2ccc(F)cc2)Sc2ccccc21 (stereo not given),IC50,[1],6.6 µM
same,"viability at 24 h, 100 µM",[2],> 70%
same,viability at 25 µM,[3],36.4%
same,Activity,[4],45.6%
same,viability at 50 µM,[5],14.2%
same,Activity,[6],7.23%
same,viability at 12.5 µM,[7],86.4%
same,Activity,[8],1.59%
same,Activity,[9],8.18%
same,Activity,[10],11.7%
same,viability at 100 µM,[11],72.2%
same,Activity,[12],19.6%
same,viability at 12.5 µM,[13],92.2%
same,Activity,[14],5.54%
same,Activity,[15],14.8%
same,Activity,[16],1.32%
same,viability at 50 µM,[17],79.7%
same,Activity,[18],16.1%
same,viability at 12.5 µM,[19],96.1%
same,viability at 25 µM,[20],93%
same,Activity,[21],7.04%
same,Activity,[22],2.19%
same,Activity,[23],14.2%
same,Tmax,[24],1 h
same,Activity,[25],Active
